Assays:
[1] = target: T1, Estrogen receptor (Mus musculus) (UniProt O08537+P19785); experiment: Anti-uterotrophic effect in mice at 5 ug; type: functional
In short: (§1)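 Immature female NMRI mice (20 days old), groups of 6-10, injected sc in olive oil (100 μL/animal) on three consecutive days with test compound plus 0.4 μg estrone per animal and day. Killed 24 h after last injection; uteri fixed in Bouin solution, dried at 100 °C for 24 h. Relative uterine weight = uterine dry weight (mg)/body weight (g) × 100; mean of six animals ± SD.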

[2] = target: T1, Estrogen receptor (Mus musculus); experiment: Uterotrophic effect in mice at 1 ug; type: functional, tissue-based; conditions: Uterus
In short: (§2)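 Immature NMRI female mice, 20 days old, groups of 6-10, received test compound in olive oil (100 μL/animal) sc on three consecutive days; vehicle controls were included. At 24 h after the last dose, uteri were fixed in Bouin solution and dried at 100 °C for 24 h. Read-out was uterine dry weight (mg)/body weight (g) × 100, mean of six animals ± SD.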

[3] = target: T1, Estrogen receptor (Mus musculus); experiment: Percent inhibition of uterotrophic effect in mice at 5 ug dose; type: functional
In short: (§3)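 Mice were immature female NMRI (20 days old) given sc injections in olive oil on three consecutive days, each containing 0.4 μg estrone plus test compound. Uteri were weighed dry 24 h after the last injection. Antagonism (%) = 100 − [(W_S,T − W_V)/(W_S − W_V) × 100], with relative uterine weights from estrone+compound, estrone alone and vehicle controls. Significance was tested by Mann-Whitney U test.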

[4] = target: T1, Estrogen receptor (Mus musculus); experiment: Anti-uterotrophic effect in mice at 125 ug; type: functional; in short: as §1
[5] = target: T1, Estrogen receptor (Mus musculus); experiment: Uterotrophic effect in mice at 125 ug; type: functional, tissue-based; conditions: Uterus; in short: as §2
[6] = target: Estrogen receptor (Bos taurus) (UniProt Q9XSB5+P49884); experiment: Relative binding affinity to calf uterine estrogen receptor; type: protein assay
In short: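 Calf uterine cytosol (105000g supernatant, 3 mg/mL protein in the assay) in Tris/EDTA/NaN3 buffer pH 7.5, with 5 nM 17β-[3H]estradiol and competitor at 10^-9–10^-5 M. Incubated 18 h at 4 °C; bound and free ligand separated with dextran-coated charcoal. Nonspecific binding defined with 5 μM estradiol. RBA = ratio of molar concentrations of estradiol and compound giving 50% displacement × 100.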

[7] = target: T1, Estrogen receptor (Mus musculus); experiment: Uterotrophic effect in mice at 5 ug; type: functional, tissue-based; conditions: Uterus; in short: as §2
[8] = target: T1, Estrogen receptor (Mus musculus); experiment: Percent inhibition of uterotrophic effect in mice at 125 ug dose; type: functional; in short: as §3
[9] = target: T1, Estrogen receptor (Mus musculus); experiment: Percent inhibition of uterotrophic effect in mice at 25 ug dose; type: functional; in short: as §3
[10] = target: T1, Estrogen receptor (Mus musculus); experiment: Uterotrophic effect in mice at 25 ug; type: functional, tissue-based; conditions: Uterus; in short: as §2
[11] = target: T1, Estrogen receptor (Mus musculus); experiment: Anti-uterotrophic effect in mice at 25 ug; type: functional; in short: as §1
[12] = target: T1, Estrogen receptor (Mus musculus); experiment: Anti-uterotrophic effect in mice at 1 ug; type: functional; in short: as §1
[13] = target: T1, Estrogen receptor (Mus musculus); experiment: Percent inhibition of uterotrophic effect in mice at 1 ug dose; type: functional; in short: as §3

T1 sequence (O08537 whole entry, looked up): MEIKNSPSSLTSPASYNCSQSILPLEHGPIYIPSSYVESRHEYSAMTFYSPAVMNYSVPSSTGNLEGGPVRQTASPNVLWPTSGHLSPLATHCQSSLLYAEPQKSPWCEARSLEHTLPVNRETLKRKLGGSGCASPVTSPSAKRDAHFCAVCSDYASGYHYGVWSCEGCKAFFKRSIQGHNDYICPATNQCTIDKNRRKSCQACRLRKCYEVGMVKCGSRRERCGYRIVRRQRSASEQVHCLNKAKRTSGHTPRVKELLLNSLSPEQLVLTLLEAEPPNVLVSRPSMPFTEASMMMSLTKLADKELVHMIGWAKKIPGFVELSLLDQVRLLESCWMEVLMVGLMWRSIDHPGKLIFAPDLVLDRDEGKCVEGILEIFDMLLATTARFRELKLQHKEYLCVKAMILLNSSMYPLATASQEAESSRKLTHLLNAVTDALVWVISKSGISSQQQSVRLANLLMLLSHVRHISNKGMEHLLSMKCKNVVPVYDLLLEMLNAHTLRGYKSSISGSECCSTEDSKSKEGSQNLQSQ
T1 sequence (P19785 whole entry, looked up): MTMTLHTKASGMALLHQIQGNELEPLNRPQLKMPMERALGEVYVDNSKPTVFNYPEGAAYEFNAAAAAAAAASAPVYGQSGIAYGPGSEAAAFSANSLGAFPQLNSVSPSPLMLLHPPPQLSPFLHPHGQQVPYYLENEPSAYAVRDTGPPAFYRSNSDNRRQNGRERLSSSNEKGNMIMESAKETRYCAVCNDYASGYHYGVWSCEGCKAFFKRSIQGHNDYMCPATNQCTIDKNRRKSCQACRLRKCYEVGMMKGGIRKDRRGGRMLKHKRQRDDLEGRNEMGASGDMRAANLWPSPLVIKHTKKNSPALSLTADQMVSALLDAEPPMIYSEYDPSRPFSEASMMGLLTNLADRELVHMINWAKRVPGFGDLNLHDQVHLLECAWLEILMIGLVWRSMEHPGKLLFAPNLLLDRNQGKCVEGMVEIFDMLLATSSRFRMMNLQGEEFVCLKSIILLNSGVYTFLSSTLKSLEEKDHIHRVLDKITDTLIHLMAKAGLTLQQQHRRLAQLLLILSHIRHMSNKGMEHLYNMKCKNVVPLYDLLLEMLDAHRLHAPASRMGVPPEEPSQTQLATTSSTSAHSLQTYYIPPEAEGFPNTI

| SMILES | Relative uterine weight [1] | Relative uterine weight [2] | inhibition [3] | Relative uterine weight [4] | Relative uterine weight [5] | relative binding affinity (RBA) [6] | Relative uterine weight [7] | inhibition [8] | inhibition [9] | Relative uterine weight [10] | Relative uterine weight [11] | Relative uterine weight [12] | inhibition [13] |
| --- | --- | --- | --- | --- | --- | --- | --- | --- | --- | --- | --- | --- | --- |
| CNCCCCCCC1C(c2ccc(O)cc2)=C(C)c2cc(O)ccc21 (stereo unspecified) | 38.1 | 14.4 | 49% | 33.7 | 34 | 27 | 22.8 | 59% | – | – | – | – | – |
| CC1=C(c2ccc(O)cc2)C(CCCCCCCCN2CCCC2)c2ccc(O)cc21 (stereo unspecified) | – | – | – | – | – | 7.6 | – | – | – | – | – | – | – |
| Oc1ccc(C2=Cc3cc(O)ccc3C2CCCCCCN2CCCCC2)cc1 (stereo unspecified) | – | – | – | – | – | 1.3 | – | – | – | – | – | – | – |
| CC1=C(c2ccc(O)cc2)C(CCCCCCN2CCOCC2)c2ccc(O)cc21 (stereo unspecified) | 51.2 | – | 8% | 18 | 17.4 | 10 | 19.5 | 102% | 18% | 21.8 | 47.7 | – | – |
| CC1=C(c2ccc(O)cc2)C(CCCCCCN2CCCCC2)c2ccc(O)cc21 (stereo unspecified) | 28.9 | – | 71% | 22.3 | 24.7 | 23 | 19.7 | 98% | – | 21.4 | – | – | – |
| CC1=C(c2ccc(O)cc2)C(CCCCN2CCCC2)c2ccc(O)cc21 (stereo unspecified) | 47.6 | 7.6 | – | 25.5 | 6.4 | 3.6 | 8 | 53% | 78% | 6.4 | 16.2 | 43.7 | 5% |
| CC1=C(c2ccc(O)cc2)C(CCCCCCNCc2ccccc2)c2ccc(O)cc21 (stereo unspecified) | 53.2 | – | 25% | 40.8 | 34 | 15 | 17.8 | 51% | 43% | 23.6 | 44.6 | – | – |
| CC1=C(c2ccc(O)cc2)C(CCCCCCN2CCCC2)c2ccc(O)cc21 (stereo unspecified) | 15.4 | 12.5 | 100% | 8.9 | 14.1 | – | 9 | 117% | 103% | 13.9 | 14.4 | 45.8 | 20% |
| Oc1ccc(C2=Cc3cc(O)ccc3C2CCCCCCN2CCCC2)cc1 (stereo unspecified) | – | – | – | – | – | 2.3 | – | – | – | – | – | – | – |

Second part, the compound after the results:

| Relative uterine weight [1] | Relative uterine weight [2] | inhibition [3] | Relative uterine weight [4] | Relative uterine weight [5] | relative binding affinity (RBA) [6] | Relative uterine weight [7] | inhibition [8] | inhibition [9] | Relative uterine weight [10] | Relative uterine weight [11] | Relative uterine weight [12] | inhibition [13] | SMILES |
| --- | --- | --- | --- | --- | --- | --- | --- | --- | --- | --- | --- | --- | --- |
| – | – | – | – | – | 11 | – | – | – | – | – | – | – | CC1=C(c2ccc(O)cc2)C(CCCCCCCN)c2ccc(O)cc21 (stereo unspecified) |
| 30.1 | 10.9 | 68% | 16.2 | 16.9 | 25 | 11.9 | 99% | 102% | 12.4 | 15 | 65.9 | – | CC1=C(c2ccc(O)cc2)C(CCCCCCN)c2ccc(O)cc21 (stereo unspecified) |
| 46 | – | 23% | 30.9 | 22.4 | 14 | 16.1 | 61% | – | 18.2 | 52.5 | – | – | CCN(CC)CCCCCCC1C(c2ccc(O)cc2)=C(C)c2cc(O)ccc21 (stereo unspecified) |
| – | – | – | – | – | 12 | – | – | – | – | – | – | – | CC1=C(c2ccc(O)cc2)C(CCCCCCN(C)C)c2ccc(O)cc21 (stereo unspecified) |
